# Experiments:
# Type in all cases: functional, cell-based
# L1210 = assay: Cytostatic activity against mouse L1210 cells assessed as inhibition of cell proliferation after 48 hrs by coulter counting analysis
# Outline: (§1)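 Anti-proliferative screen in murine leukemia L1210, human T-lymphocyte CEM and human cervix carcinoma HeLa cultures. The value reported is the IC50, the concentration that inhibits cell proliferation by 50%.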
# CCRF-CEM = assay: Cytostatic activity against human CEM cells assessed as inhibition of cell proliferation after 72 hrs by coulter counting analysis; outline: as §1
# HeLa = assay: Cytostatic activity against human HeLa cells assessed as inhibition of cell proliferation after 72 hrs by coulter counting analysis; outline: as §1
# CAKI-1 = assay: Cytostatic activity against human Caki1 cells assessed as inhibition of cell proliferation after 96 hrs by coulter counting analysis; conditions: CAKI-1, 96 h
# Outline: (§2)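 Anti-proliferative testing extended to human kidney Caki-1 and human liver Huh-7 tumour cells. The value reported is the IC50, the concentration that inhibits tumour cell growth by 50%.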
# Huh-7 = assay: Cytostatic activity against human HuH7 cells assessed as inhibition of cell proliferation after 96 hrs by coulter counting analysis; conditions: Huh-7, 96 h; outline: as §2
SMILES,"IC50 (L1210; Mus musculus, L1210, 48 h) [µM]","IC50 (CCRF-CEM; Homo sapiens, CCRF-CEM, 72 h) [µM]","IC50 (HeLa; Homo sapiens, HeLa, 72 h) [µM]",IC50 (Huh-7) [µM],IC50 (L1210; l1210) [µM],IC50 (CCRF-CEM; ccrf-cem) [µM],IC50 (HeLa; hela) [µM],IC50 (CAKI-1) [µM]
COC(=O)C[C@H](NC(=O)OC(C)(C)C)C(=O)N(CC(=O)OC)C1(C(=O)NCc2ccccc2)CCN(Cc2ccccc2)CC1,49,46,32,–,–,–,–,–
COC(=O)C[C@H](NC(=O)OC(C)(C)C)C(=O)N(Cc1ccccc1)C1(C(=O)NCc2ccccc2)CCN(C(=O)OC(C)(C)C)CC1,21,21,24,–,–,–,–,–
CCCCNC(=O)C1(N(Cc2ccccc2)C(=O)[C@H](CC(=O)OC)NC(=O)OC(C)(C)C)CCN(Cc2ccccc2)CC1,24,28,36,–,–,–,–,–
COC(=O)C[C@H](NC(=O)OC(C)(C)C)C(=O)N(Cc1ccccc1)C1(C(=O)NC(C)(C)C)CCN(Cc2ccccc2)CC1,23,24,21,–,–,–,–,–
COC(=O)C[C@H](NC(=O)OC(C)(C)C)C(=O)N(Cc1ccccc1)C1(C(=O)NC2CCCCC2)CCN(Cc2ccccc2)CC1,19,20,21,–,–,–,–,–
COC(=O)CNC(=O)C1(N(Cc2ccccc2)C(=O)[C@H](CC(=O)OC)NC(=O)OC(C)(C)C)CCN(Cc2ccccc2)CC1,123,109,227,–,–,–,–,–
COC(=O)C[C@H](NC(=O)OC(C)(C)C)C(=O)N(Cc1ccc(F)cc1)C1(C(=O)NCc2ccccc2)CCN(Cc2ccccc2)CC1,22,16,19,–,–,–,–,–
COC(=O)C[C@H](NC(=O)OC(C)(C)C)C(=O)N(Cc1cc(OC)c(OC)c(OC)c1)C1(C(=O)NCc2ccccc2)CCN(Cc2ccccc2)CC1,31,23,22,–,–,–,–,–
COC(=O)C[C@H](NC(=O)OC(C)(C)C)C(=O)N(CCNc1ccccc1)C1(C(=O)NCc2ccccc2)CCN(Cc2ccccc2)CC1,21,14,21,–,–,–,–,–
COC(=O)C[C@H](NC(=O)OC(C)(C)C)C(=O)NC1(C(=O)NCc2ccccc2)CCN(Cc2ccccc2)CC1,23,25,24,–,–,–,–,–
COC(=O)C[C@H](NC(=O)OC(C)(C)C)C(=O)N(C)C1(C(=O)NCc2ccccc2)CCN(Cc2ccccc2)CC1,17,20,11,–,–,–,–,–
CCC(C)N(C(=O)[C@H](CC(=O)OC)NC(=O)OC(C)(C)C)C1(C(=O)NCc2ccccc2)CCN(Cc2ccccc2)CC1 (some centres undefined),20,19,16,–,–,–,–,–
COC(=O)C[C@H](NC(=O)OC(C)(C)C)C(=O)N(C1CC1)C1(C(=O)NCc2ccccc2)CCN(Cc2ccccc2)CC1,14,6.7,7.9,–,–,–,–,–
CC(C)(C)OC(=O)N1CCC[C@H]1C(=O)N(Cc1ccccc1)C1(C(=O)NCc2ccccc2)CCN(Cc2ccccc2)CC1,61,> 50,137,–,–,–,–,–
CC(C)(C)OC(=O)N[C@@H](Cc1c[nH]c2ccccc12)C(=O)N(Cc1ccccc1)C1(C(=O)NCc2ccccc2)CCN(Cc2ccccc2)CC1,4.6,5.9,5.9,6.6,–,–,–,14
COC(=O)C[C@H](NC(=O)OCc1ccccc1)C(=O)N(Cc1ccccc1)C1(C(=O)NCc2ccccc2)CCN(Cc2ccccc2)CC1,5.8,4.5,14,–,–,–,–,–

SMILES,"IC50 (L1210; Mus musculus, L1210, 48 h) [µM]","IC50 (CCRF-CEM; Homo sapiens, CCRF-CEM, 72 h) [µM]","IC50 (HeLa; Homo sapiens, HeLa, 72 h) [µM]",IC50 (Huh-7) [µM],IC50 (L1210; l1210) [µM],IC50 (CCRF-CEM; ccrf-cem) [µM],IC50 (HeLa; hela) [µM],IC50 (CAKI-1) [µM]
COC(=O)C[C@H](NC(=O)OCC1c2ccccc2-c2ccccc21)C(=O)N(Cc1ccccc1)C1(C(=O)NCc2ccccc2)CCN(Cc2ccccc2)CC1,5.4,5.2,14,–,–,–,–,–
COC(=O)C[C@H](NC(=O)OC(C)(C)C)C(=O)N(Cc1ccccc1)C1(C(=O)NCc2ccccc2)CCNCC1,> 200,124,> 167,–,–,–,–,–
COC(=O)C[C@H](N)C(=O)N(Cc1ccccc1)C1(C(=O)NCc2ccccc2)CCN(Cc2ccccc2)CC1,90,104,100,–,–,–,–,–
CCC(C)N(C(=O)[C@@H](N)Cc1ccccc1)C1(C(=O)NCc2ccccc2)CCN(Cc2ccccc2)CC1 (some centres undefined),81,99,90,–,–,–,–,–
CCC(C)N(C(=O)[C@@H](N)CC(=O)OC)C1(C(=O)NCc2ccccc2)CCN(Cc2ccccc2)CC1 (some centres undefined),244,238,> 250,–,–,–,–,–
CCC(C)N(C(=O)[C@@H](N)CC(=O)OC)C1(C(=O)NCc2ccccc2)CCNCC1 (some centres undefined),> 250,> 250,> 250,–,–,–,–,–
O=C(N[C@@H](Cc1ccccc1)C(=O)N(Cc1ccccc1)C1(C(=O)NCc2ccccc2)CCN(Cc2ccccc2)CC1)Oc1ccccc1,3.5,9,17,–,–,–,–,–
CCC(C)N(C(=O)[C@H](Cc1ccccc1)NC(=O)OC(C)(C)C)C1(C(=O)NCc2ccccc2)CCN(Cc2ccccc2)CC1 (some centres undefined),4.2,10,24,–,–,–,–,–
CCC(C)N(C(=O)[C@H](CC(=O)OC)NC(=O)OCc1ccccc1)C1(C(=O)NCc2ccccc2)CCN(Cc2ccccc2)CC1 (some centres undefined),5.3,4.5,4.3,6.4,–,–,–,8.7
CC(C)(C)NC(=O)C1(N(C(=O)[C@H](Cc2ccccc2)NC(=O)OCc2ccccc2)C2CC2)CCN(Cc2ccccc2)CC1,6.6,6,26,–,–,–,–,–
CC(C)(C)NC(=O)C1(N(C(=O)[C@H](Cc2ccccc2)NC(=O)OCc2ccccc2)C2CC2)CCN(C(=O)OC(C)(C)C)CC1,17,15,148,–,–,–,–,–
CC(C)(C)NC(=O)C1(N(C(=O)[C@H](Cc2ccccc2)NC(=O)OC(C)(C)C)C2CC2)CCN(Cc2ccccc2)CC1,14,19,20,–,–,–,–,–
CC(C)(C)NC(=O)C1(N(C(=O)[C@H](Cc2ccccc2)NC(=O)OC(C)(C)C)C2CC2)CCN(C(=O)OC(C)(C)C)CC1,14,19,20,–,–,–,–,–
CCC(C)N(C(=O)[C@@H](NC(=O)OCc1ccccc1)[C@@H](C)CC)C1(C(=O)NCc2ccccc2)CCN(Cc2ccccc2)CC1 (some centres undefined),83,111,119,–,–,–,–,–
CC[C@H](C)[C@H](NC(=O)OCc1ccccc1)C(=O)N(C1CC1)C1(C(=O)NCc2ccccc2)CCN(Cc2ccccc2)CC1,11,16,30,–,–,–,–,–
COC(=O)C[C@H](NC(=O)OCc1ccccc1)C(=O)N(C1CC1)C1(C(=O)NCc2ccccc2)CCN(Cc2ccccc2)CC1,5.3,6.2,4.7,–,–,–,–,–

# Further lines, with some results ahead:
"IC50 (L1210; Mus musculus, L1210, 48 h) [µM]","IC50 (CCRF-CEM; Homo sapiens, CCRF-CEM, 72 h) [µM]","IC50 (HeLa; Homo sapiens, HeLa, 72 h) [µM]",IC50 (Huh-7) [µM],IC50 (L1210; l1210) [µM],IC50 (CCRF-CEM; ccrf-cem) [µM],IC50 (HeLa; hela) [µM],SMILES,IC50 (CAKI-1) [µM]
18,19,20,–,–,–,–,COC(=O)C[C@H](NC(=O)OC(C)(C)C)C(=O)N(Cc1ccccc1)C1(C(=O)NCc2ccccc2)CCN(Cc2ccccc2)CC1,–
24,65,107,–,–,–,–,C=CCOC(=O)N1CCC(C(=O)NCc2ccccc2)(N(Cc2ccccc2)C(=O)[C@H](CC(=O)OC)NC(=O)OC(C)(C)C)CC1,–
4.4,7.1,10,–,–,–,–,CC[C@H](C)[C@H](NC(=O)OC(C)(C)C)C(=O)N(Cc1ccccc1)C1(C(=O)NCc2ccccc2)CCN(Cc2ccccc2)CC1,–
5,5.2,23,–,–,–,–,CC(C)(C)OC(=O)N[C@@H](Cc1ccc(O)cc1)C(=O)N(Cc1ccccc1)C1(C(=O)NCc2ccccc2)CCN(Cc2ccccc2)CC1,–
164,> 200,> 200,–,–,–,–,CC(C)(C)OC(=O)N[C@@H](CC(=O)O)C(=O)N(Cc1ccccc1)C1(C(=O)NCc2ccccc2)CCN(Cc2ccccc2)CC1,–
27,26,25,–,–,–,–,CC(C)(C)OC(=O)N[C@@H](CC(N)=O)C(=O)N(Cc1ccccc1)C1(C(=O)NCc2ccccc2)CCN(Cc2ccccc2)CC1,–
94,63,84,–,–,–,–,CNC(=O)C[C@H](NC(=O)OC(C)(C)C)C(=O)N(Cc1ccccc1)C1(C(=O)NCc2ccccc2)CCN(Cc2ccccc2)CC1,–
76,59,68,–,–,–,–,CN(C)C(=O)C[C@H](NC(=O)OC(C)(C)C)C(=O)N(Cc1ccccc1)C1(C(=O)NCc2ccccc2)CCN(Cc2ccccc2)CC1,–
49,54,63,–,–,–,–,C=CCOC(=O)N1CCC(C(=O)NCc2ccccc2)(N(Cc2ccccc2)C(=O)[C@@H](N)Cc2ccccc2)CC1,–
5,5.7,13,–,–,–,–,CC(C)(C)OC(=O)N[C@@H](Cc1ccccc1)C(=O)N(Cc1ccccc1)C1(C(=O)NCc2ccccc2)CCN(C(=O)OC(C)(C)C)CC1,–
4.2,4.7,7,8.1,–,–,–,C=CCOC(=O)N1CCC(C(=O)NCc2ccccc2)(N(Cc2ccccc2)C(=O)[C@H](Cc2ccccc2)NC(=O)OC(C)(C)C)CC1,12
5.1,6.8,11,–,–,–,–,CC[C@@H](C)[C@H](NC(=O)OCc1ccccc1)C(=O)N(Cc1ccccc1)C1(C(=O)NCc2ccccc2)CCN(C(=O)OC(C)(C)C)CC1,–
–,–,18,–,9,22,–,"COC(=O)C[C@H](NC(=O)OC(C)(C)C)C(=O)N(Cc1ccccc1)C1(C(=O)NCc2ccccc2)CCN(Cc2ccccc2)C1 (single isomer, unassigned; diastereomer 2)",–
6.2,19,–,–,–,–,16,"COC(=O)C[C@H](NC(=O)OC(C)(C)C)C(=O)N(Cc1ccccc1)C1(C(=O)NCc2ccccc2)CCN(Cc2ccccc2)C1 (single isomer, unassigned; diastereomer-1)",–
